Reference: ChEMBL document CHEMBL1137756, “Induction of apoptosis promoted by Bang52; a small molecule that downregulates Bcl-x(L)” (2009)
Activity calls are given as the source filed them. The rule behind the calls is not given here.

What was measured:
WTK1 [1] = experiment: Induction of p53 phosphorylation at Ser15 in human WTK1 cells expressing p53 M237I mutant at 25 uM after 8 hrs by Western blot analysis; assay type: functional, cell-based
How it was run: (§1)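 TK6 and WTK1 cells (NH32 also run) treated 8 h at 25 μM, vehicle or doxorubicin 0.1 μM. Extracts immunoblotted for p53, phospho-p53 (Ser15), p21cip1/Waf1 and β-actin.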

WTK1 [2] = experiment: Induction of apoptosis in human WTK1 cells expressing p53 M237I mutant assessed as decrease in pro-caspase 3 level at 0.1 uM after 8 hrs by Western blot analysis; assay type: functional, cell-based
How it was run: (§2)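 Exposure for 8 h to vehicle, 0.1 μM doxorubicin or 25 μM test agents, followed by protein extraction. Western blots probed for cleaved PARP, caspase-3 and β-actin as loading reference.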

WTK1 [3] = experiment: Induction of p53 transcriptional activity in human WTK1 cells expressing p53 M237I mutant assessed as p21-Cip1/Waf1 expression at 25 uM after 8 hrs by Western blot analysis; assay type: functional, cell-based; how it was run: as §1
TK6 [4] = experiment: Induction of p53 phosphorylation at Ser15 in human TK6 cells expressing wild type p53 at 0.1 uM after 8 hrs by Western blot analysis; assay type: functional, cell-based
How it was run: (§3)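 Exposure for 8 h to vehicle, 0.1 μM doxorubicin or 25 μM test agents, followed by protein extraction. Western blots probed for total p53, phospho-p53 (Ser15), p21cip1/Waf1 and β-actin.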

NH32 [5] = experiment: Induction of apoptosis in p53 deficient human NH32 cells assessed as increase in PARP cleavage at 0.1 uM after 8 hrs by Western blot analysis; assay type: functional, cell-based; how it was run: as §2
WTK1 [6] = experiment: Induction of apoptosis in human WTK1 cells expressing p53 M237I mutant assessed as increase in cleaved caspase 3 level at 0.1 uM after 8 hrs by Western blot analysis; assay type: functional, cell-based; how it was run: as §2
NH32 [7] = experiment: Induction of apoptosis in p53 deficient human NH32 cells assessed as decrease in pro-caspase 3 level at 0.1 uM after 8 hrs by Western blot analysis; assay type: functional, cell-based; how it was run: as §2
TK6 [8] = experiment: Induction of p53 transcriptional activity in human TK6 cells expressing wild type p53 assessed as p21-Cip1/Waf1 expression at 0.1 uM after 8 hrs by Western blot analysis; assay type: functional, cell-based; how it was run: as §3
TK6 [9] = experiment: Induction of p53 phosphorylation at Ser15 in human TK6 cells expressing wild type p53 at 25 uM after 8 hrs by Western blot analysis; assay type: functional, cell-based; how it was run: as §1
TK6 [10] = experiment: Induction of apoptosis in human TK6 cells expressing wild type p53 assessed as increase in cleaved caspase 3 level at 0.1 uM after 8 hrs by Western blot analysis; assay type: functional, cell-based; how it was run: as §2
WTK1 [11] = experiment: Induction of p53 phosphorylation at Ser15 in human WTK1 cells expressing p53 M237I mutant at 0.1 uM after 8 hrs by Western blot analysis; assay type: functional, cell-based; how it was run: as §3
NH32 [12] = experiment: Induction of apoptosis in p53 deficient human NH32 cells assessed as increase in cleaved caspase 3 level at 0.1 uM after 8 hrs by Western blot analysis; assay type: functional, cell-based; how it was run: as §2
[13] = Cell cycle arrest in human TK6 cells expressing wild type p53 assessed as accumulation at sub-G0/G1 phase at 0.1 uM after 72 hrs by flow cytometry; assay type: functional, cell-based
How it was run: (§4)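 Cells exposed 72 h to vehicle or compound (0.1 μM doxorubicin or 25 μM others) and harvested. Washed twice in ice-cold PBS, then resuspended in hypotonic solution (50 μg/ml propidium iodide, 25 μg/ml RNase, 0.1% sodium citrate, 0.1% Triton X-100) and held 1.5 h at 4°C in the dark. Flow cytometry at 10,000 events per histogram; cell death taken as the sub-G0/G1 fraction.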

TK6 [14] = experiment: Induction of p53 transcriptional activity in human TK6 cells expressing wild type p53 assessed as p21-Cip1/Waf1 expression at 25 uM after 8 hrs by Western blot analysis; assay type: functional, cell-based; how it was run: as §1
TK6 [15] = experiment: Induction of apoptosis in human TK6 cells expressing wild type p53 assessed as increase in PARP cleavage at 0.1 uM after 8 hrs by Western blot analysis; assay type: functional, cell-based; how it was run: as §2
TK6 [16] = experiment: Induction of apoptosis in human TK6 cells expressing wild type p53 assessed as decrease in pro-caspase 3 level at 0.1 uM after 8 hrs by Western blot analysis; assay type: functional, cell-based; how it was run: as §2
WTK1 [17] = experiment: Induction of p53 transcriptional activity in human WTK1 cells expressing p53 M237I mutant assessed as p21-Cip1/Waf1 expression at 0.1 uM after 8 hrs by Western blot analysis; assay type: functional, cell-based; how it was run: as §3
[18] = Cell cycle arrest in p53 deficient human NH32 cells assessed as accumulation at sub-G0/G1 phase at 0.1 uM after 72 hrs by flow cytometry; assay type: functional, cell-based; how it was run: as §4
WTK1 [19] = experiment: Induction of apoptosis in human WTK1 cells expressing p53 M237I mutant assessed as increase in PARP cleavage at 0.1 uM after 8 hrs by Western blot analysis; assay type: functional, cell-based; how it was run: as §2
[20] = Cell cycle arrest in human WTK1 cells expressing p53 M237I mutant assessed as accumulation at sub-G0/G1 phase at 0.1 uM after 72 hrs by flow cytometry; assay type: functional, cell-based; how it was run: as §4
NH32 [21] = experiment: Induction of apoptosis in p53 deficient human NH32 cells assessed as increase in PARP cleavage at 25 uM after 8 hrs by Western blot analysis; assay type: functional, cell-based
How it was run: (§5)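 TK6, NH32 and WTK1 cells treated 8 h with 25 μM or vehicle; doxorubicin 0.1 μM as comparator. Protein extracts analysed by Western blot probed for cleaved PARP, caspase-3 and β-actin.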

TK6 [22] = experiment: Induction of apoptosis in human TK6 cells expressing wild type p53 assessed as live cell population at 25 uM after 8 hrs using annexin-V and 7-ADD staining by flow cytometry; assay type: functional
How it was run: (§6)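 TK6 cells given 25 μM or vehicle for 8 h, washed twice in ice-cold PBS, stained with Annexin-V-PE plus 7-ADD. Flow cytometry assigned quadrant populations as percent of total cells. Histograms representative of three independent experiments.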

TK6 [23] = experiment: Induction of apoptosis in human TK6 cells expressing wild type p53 assessed as depolarization of inner mitochondrial membrane potential at 25 uM after 8 hrs by flow cytometry relative to CCCP; assay type: functional, cell-based
How it was run: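 TK6 cells exposed 8 h to 25 μM, vehicle, or CCCP 100 μM as depolarisation control. Cells washed in ice-cold PBS and resuspended in PBS. Membrane potential read by flow cytometry as FL1 (JC-1 monomers) versus FL2 (aggregates) dual-parameter plots. Representative of three independent experiments.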

NH32 [24] = experiment: Induction of apoptosis in p53 deficient human NH32 cells assessed as reduction of Bcl-Xl level at 25 uM after 8 hrs by Western blot analysis; assay type: functional, cell-based
How it was run: (§7)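 TK6, NH32 and WTK1 cells exposed 8 h to 25 μM, vehicle, or doxorubicin 0.1 μM. Protein extracted and Bcl-xL level assessed by Western blot.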

TK6 [25] = experiment: Induction of apoptosis in human TK6 cells expressing wild type p53 assessed as increase in PARP cleavage at 25 uM after 8 hrs by Western blot analysis; assay type: functional, cell-based; how it was run: as §5
NH32 [26] = experiment: Induction of apoptosis in p53 deficient human NH32 cells assessed as decrease in pro-caspase 3 level at 25 uM after 8 hrs by Western blot analysis; assay type: functional, cell-based; how it was run: as §5
TK6 [27] = experiment: Induction of apoptosis in human TK6 cells expressing wild type p53 assessed as early stage apoptotic cell population at 25 uM after 8 hrs using annexin-V and 7-ADD staining by flow cytometry; assay type: functional; how it was run: as §6
[28] = Cell cycle arrest in human TK6 cells expressing wild type p53 assessed as accumulation at sub-G0/G1 phase at 25 uM after 72 hrs by flow cytometry; assay type: functional, cell-based
How it was run: (§8)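 B lymphoblast lines TK6 (wild-type p53), NH32 (p53−/−) and WTK1 (mutant p53) exposed 72 h to 25 μM against vehicle; doxorubicin 0.1 μM as p53-dependent control. Washed twice in ice-cold PBS, held 1.5 h at 4°C in the dark in hypotonic fluorochrome solution (50 μg/ml propidium iodide, 25 μg/ml RNase, 0.1% citrate, 0.1% Triton X-100). Sub-G0/G1 apoptotic percentage from 10,000 events per flow histogram.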

TK6 [29] = experiment: Induction of apoptosis in human TK6 cells expressing wild type p53 assessed as necrotic cell population at 25 uM after 8 hrs using annexin-V and 7-ADD staining by flow cytometry; assay type: functional; how it was run: as §6
[30] = Cell cycle arrest in p53 deficient human NH32 cells assessed as accumulation at sub-G0/G1 phase at 25 uM after 72 hrs by flow cytometry; assay type: functional, cell-based; how it was run: as §8
NH32 [31] = experiment: Induction of apoptosis in p53 deficient human NH32 cells assessed as increase in cleaved caspase 3 level at 25 uM after 8 hrs by Western blot analysis; assay type: functional, cell-based; how it was run: as §5
TK6 [32] = experiment: Induction of apoptosis in human TK6 cells expressing wild type p53 assessed as reduction of Bcl-Xl level at 25 uM after 8 hrs by Western blot analysis; assay type: functional, cell-based; how it was run: as §7
TK6 [33] = experiment: Induction of apoptosis in human TK6 cells expressing wild type p53 assessed as decrease in pro-caspase 3 level at 25 uM after 8 hrs by Western blot analysis; assay type: functional, cell-based; how it was run: as §5
TK6 [34] = experiment: Induction of apoptosis in human TK6 cells expressing wild type p53 assessed as increase in cleaved caspase 3 level at 25 uM after 8 hrs by Western blot analysis; assay type: functional, cell-based; how it was run: as §5
[35] = Cell cycle arrest in human WTK1 cells expressing p53 M237I mutant assessed as accumulation at sub-G0/G1 phase at 25 uM after 72 hrs by flow cytometry; assay type: functional, cell-based; how it was run: as §8
WTK1 [36] = experiment: Induction of apoptosis in human WTK1 cells expressing p53 M237I mutant assessed as increase in PARP cleavage at 25 uM after 8 hrs by Western blot analysis; assay type: functional, cell-based; how it was run: as §5
WTK1 [37] = experiment: Induction of apoptosis in human WTK1 cells expressing p53 M237I mutant assessed as decrease in pro-caspase 3 level at 25 uM after 8 hrs by Western blot analysis; assay type: functional, cell-based; how it was run: as §5
TK6 [38] = experiment: Induction of apoptosis in human TK6 cells expressing wild type p53 assessed as late stage apoptotic cell population at 25 uM after 8 hrs using annexin-V and 7-ADD staining by flow cytometry; assay type: functional; how it was run: as §6
WTK1 [39] = experiment: Induction of apoptosis in human WTK1 cells expressing p53 M237I mutant assessed as reduction of Bcl-Xl level at 25 uM after 8 hrs by Western blot analysis; assay type: functional, cell-based; how it was run: as §7
WTK1 [40] = experiment: Induction of apoptosis in human WTK1 cells expressing p53 M237I mutant assessed as increase in cleaved caspase 3 level at 25 uM after 8 hrs by Western blot analysis; assay type: functional, cell-based; how it was run: as §5
[41] = Cell cycle arrest in human TK6 cells expressing wild type p53 assessed as accumulation at sub-G0/G1 phase after 72 hrs by flow cytometry; assay type: functional, cell-based; how it was run: as §4
TK6 [42] = experiment: Cytotoxicity against human TK6 cells expressing wild type p53; assay type: functional, cell-based

COc1cccc2c1C(=O)c1c(O)c3c(c(O)c1C2=O)C[C@@](O)(C(=O)CO)C[C@@H]3O[C@H]1C[C@H](N)[C@H](O)[C@H](C)O1
Activity (WTK1 [1]): inactive | Activity (WTK1 [2]): Active | Activity (WTK1 [3]): inactive | Activity (TK6 [4]): Active | Activity (NH32 [5]): Active | Activity (WTK1 [6]): Active | Activity (NH32 [7]): Active | Activity (TK6 [8]): Active | Activity (TK6 [9]): inactive | Activity (TK6 [10]): Active | Activity (WTK1 [11]): Active | Activity (NH32 [12]): Active | Activity [13]: Active | Activity (TK6 [14]): inactive | Activity (TK6 [15]): Active | Activity (TK6 [16]): Active | Activity (WTK1 [17]): inactive | Activity [18]: inactive | Activity (WTK1 [19]): Active | Activity [20]: inactive

O=C1C2CCN(CC2)C1(CO)CO
Activity (WTK1 [1]): inactive | Activity (WTK1 [3]): inactive | Activity (NH32 [21]): inactive | Activity (TK6 [22]): 66.1% | Activity (TK6 [23]): inactive | Activity (TK6 [9]): inactive | Activity (NH32 [24]): inactive | Activity (TK6 [25]): inactive | Activity (NH32 [26]): inactive | Activity (TK6 [27]): 14.9% | Activity [28]: Active | Activity (TK6 [29]): 1.3% | Activity [30]: Active | Activity (TK6 [14]): inactive | Activity (NH32 [31]): inactive | Activity (TK6 [32]): Active | Activity (TK6 [33]): inactive | Activity (TK6 [34]): inactive | Activity [35]: Active | Activity (WTK1 [36]): inactive | Activity (WTK1 [37]): inactive | Activity (TK6 [38]): 17.6% | Activity (WTK1 [39]): inactive | Activity (WTK1 [40]): inactive

O=C(CCNC(=O)C(F)F)c1ccccc1
Activity [41]: inactive | Activity (TK6 [42]): Not toxic

NCCNC(=O)C(F)F
Activity [41]: inactive | Activity (TK6 [42]): Not toxic
